Measured values taken from ChEMBL document CHEMBL4680077, “Differentiation of skeletal osteogenic progenitor cells to osteoblasts with 3,4-diarylbenzopyran based amide derivatives: Novel osteogenic agents” (Eur J Med Chem, 2016).
Activity calls are given as the source filed them. The calls are words filed in the database; no cut-off is given here.

Experiments:
[1] = tested on: Calvarial osteoblast; assay: Induction of osteoblast differentiation in mouse calvarial osteoblast assessed as increase in ALP activity using PNPP as substrate at 0.000001 to 1 uM incubated activity for 48 hrs by spectrophotometric analysis relative to control; format: functional, cell-based; conditions: dose lower 1e-06 µM, dose upper 1.0 µM
[2] = tested on: Calvarial osteoblast; assay: Induction of osteoblast differentiation in mouse calvarial osteoblast assessed as increase in ERbeta expression at 10 nM incubated for 48 hrs by Western blot analysis; format: functional, cell-based
In short: (§1)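 Calvarial osteoblasts at 60–70% confluence were treated ± compound for 48 h, with 100 pM E2 as positive control. Lysates (30 µg protein) were resolved on 10% SDS-PAGE, transferred to PVDF and probed for ER-α and ER-β with HRP secondaries and ECL detection. Bands were quantified by densitometry normalized to β-actin.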

[3] = tested on: Mus musculus; assay: In vivo osteogenic activity in ovariectomized BALB/c mouse assessed as decrease in trabecular spacing administered via oral gavage for 1 month by microCT imaging analysis; format: functional, organism-based; conditions: time 1.0 months
In short: (§2)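 Ovariectomized female balb/c mice, 8 weeks old, 10 per group, received 1.0 or 10.0 mg kg-1 once daily by oral gavage (gum acacia vehicle) for 4 weeks, alongside sham and Ovx vehicle groups. Femurs were scanned by microCT. BV/TV, Tb.N and Tb.Sp were derived by the mean intercept length method. Mean ± SE.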

[4] = tested on: Mus musculus; assay: In vivo osteogenic activity in ovariectomized BALB/c mouse assessed as increase in femur bone volume density administered via oral gavage for 1 month by microCT imaging analysis; format: functional, organism-based; conditions: time 1.0 months; in short: as §2
[5] = tested on: Calvarial osteoblast; assay: Induction of osteoblast differentiation in mouse calvarial osteoblast assessed as increase in ERalpha expression at 10 nM incubated for 48 hrs by Western blot analysis; format: functional, cell-based; in short: as §1
[6] = tested on: Mus musculus; assay: In vivo osteogenic activity in ovariectomized BALB/c mouse assessed as increase in trabecular number administered via oral gavage for 1 month by microCT imaging analysis; format: functional, organism-based; conditions: time 1.0 months; in short: as §2

Q: How did the Activity [1] turn out when CCCCN(C)C(=O)CCCOc1ccc(C2=C(c3ccccc3)C(C)(C)Oc3cc(OC)ccc32)cc1 was run?
A: The Activity was “Active”.

Q: Which Activity [2] does the source give for C[C@]12CC[C@@H]3c4ccc(O)cc4CC[C@H]3[C@@H]1CC[C@@H]2O here?
A: The Activity was “Active”.

Q: What about the Activity [3] of the same compound?
A: Its Activity is “Active”.

Q: What about the Activity [4] of the same compound?
A: The Activity was “Active”.

Q: What about the Activity [5] of the same compound?
A: The Activity was “inactive”.

Q: And the Activity [6]?
A: The Activity was “Active”.

Q: Which Activity [1] does the source give for COc1ccc2c(c1)OC(C)(C)[C@H](c1ccccc1)[C@H]2c1ccc(OCCCCC(=O)NCc2ccccn2)cc1 here?
A: Its Activity is “Active”.

Q: For CCCCN(C)C(=O)CCCOc1ccc([C@H]2c3ccc(OC)cc3OC(C)(C)[C@@H]2c2ccccc2)cc1, which Activity [1] is on record?
A: Its Activity is “Active”.

Q: How did the Activity [1] turn out when COc1ccc2c(c1)OC(C)(C)[C@H](c1ccccc1)[C@H]2c1ccc(OCCCCCC(=O)NCc2ccccn2)cc1 was run?
A: The Activity was “Active”.
